Three compounds from ChEMBL document CHEMBL5705901, “Exploiting selective BCL-2 family inhibitors to dissect cell survival dependencies and define improved strategies for cancer therapy” (Sci Transl Med, 2015) can be followed below.

A short description of data set [1]: Toxicity in po dosed SCID mouse assessed as body weight loss relative to control. Conditions: in vivo. It counts as organism-based.
A further data set has as its system A549. Description: Antitumor activity against 3 times passaged human A549 cells xenografted in po dosed SCID mouse assessed as maximum tumor growth inhibition relative to control. It counts as functional. For orientation: In xenograft studies the graft and the host belong to different species.
Another data set concerns NCI-H1650. As to the kind of experiment: Synergistic antitumor activity against human NCI-H1650 cells xenografted in SCID-bg mouse assessed as maximum tumor growth inhibition at 25 mg/kg, po coadministered with docetaxel once daily for 14 days relative to control. The format is functional. Conditions: NCI-H1650, 336 h, time 14 day, read-out: TGI. An outline of the steps:
(§1)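 Xenografts dosed with oral inhibitor plus intravenous docetaxel. TGImax = 100(1 − Tv/Cv), from mean treated and control tumor volumes; TGD = 100(T/C − 1), from median times to reach 1 cm3. Group size 5 mice (NCI-H747, A549-FP3, EBC-1, OVCAR-5), 8 (NCI-H358), 10 (NCI-H1650).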

A further data set has as its system NCI-H358. As to the kind of experiment: Synergistic antitumor activity against human NCI-H358 cells xenografted in po dosed SCID mouse assessed as tumor growth delay in presence of docetaxel relative to control. It counts as functional. An outline of the steps:
as §1

Data set [2] has as its system OVCAR-5. As to the kind of experiment: Synergistic antitumor activity against human OVCAR-5 cells xenografted in po dosed SCID mouse assessed as tumor growth delay in presence of docetaxel relative to control. The format is functional. An outline of the steps: as §1
Data set [3] relates to MDA-MB-231. As to the kind of experiment: Antitumor activity against LC3 positive human MDA-MB-231 cells xenografted in SCID mouse assessed as maximum tumor growth inhibition at 25 mg/kg, po administered daily for 14 days relative to control. The format is functional. Conditions: MDA-MB-231, 336 h, time 14 day, read-out: TGI. An outline of the steps: (§2)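 MDA-MB-231 LC3 metastatic breast cancer xenograft, 10 mice per group, with a vehicle control. Dosing: oral agent 25 mg/kg daily for 14 days; docetaxel 7.5 mg/kg iv once; combination gives both regimens. Mean tumor volumes tracked. TGImax = 100(1 − Tv/Cv) from mean treated vs control volumes. TGD = 100(T/C − 1) from median times to reach 1 cm3.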

Data set [4] is described as follows: Toxicity in Sprague-Dawley rat assessed as inhibition of […] by measuring reduction in circulating platelets at 7 mg/kg, po administered daily for 5 days and measured on day 6 by microscopic analysis. The format is organism-based. Conditions: in vivo, 144 h, time 6 day. An outline of the steps: (§3)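 Male Sprague-Dawley rats, n = 10 per group: docetaxel 5 mg/kg i.v. once, or oral inhibitor daily for 5 days (30, 50 or 7 mg/kg depending on agent), alone or combined with docetaxel, against vehicles. Total neutrophil and platelet counts in blood collected on day 6; Tukey-Kramer test versus vehicle.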

Data set [5] in a line: Toxicity in Sprague-Dawley rat assessed as inhibition of granulopoiesis by measuring reduction in neutrophil count at 7 mg/kg, po administered daily for 5 days measured on day 6 in presence of docetaxel by microscopic analysis relative to control. It counts as organism-based. Conditions: in vivo, 144 h, time 6 day. A digest of the protocol:
as §3

The next data set relates to MOLT-4. As to the kind of experiment: Induction of apoptosis in human MOLT-4 cells assessed as cytochrome C release from mitochondria upto 500 nM incubated for 4 hrs by immunoblot analysis. It counts as functional, cell-based. An outline of the steps:
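Molt-4 cells were treated for 4 h with increasing concentrations. Cytochrome c in the mitochondrial and cytosolic fractions was determined by immunoblotting.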
On the technique in general: In western blotting, separated proteins are transferred to a membrane and probed.

In data set [6] the test system is OVCAR-5. As to the kind of experiment: Antitumor activity against human OVCAR-5 xenografted in po dosed SCID mouse assessed as maximum tumor growth inhibition relative to control. The format is functional.
The next data set deals with NCI-H747. Description: Synergistic antitumor activity against human NCI-H747 cells xenografted in po dosed SCID-bg mouse assessed as tumor growth delay in presence of docetaxel relative to control. It counts as functional. A digest of the protocol: as §1
Data set [7] has as its system EBC-1. As to the kind of experiment: Synergistic antitumor activity against human EBC-1 cells xenografted in po dosed SCID-bg mouse assessed as maximum tumor growth inhibition in presence of docetaxel relative to control. The format is functional. A digest of the protocol:
as §1

Data set [8] relates to MDA-MB-231. As to the kind of experiment: Synergistic antitumor activity against LC3 positive human MDA-MB-231 cells xenografted in SCID mouse assessed as tumor growth delay at 25 mg/kg, po coadministered with docetaxel once daily for 14 days relative to control. It counts as functional. The settings on record: time 14 day. A digest of the protocol:
as §2

Another data set relates to OVCAR-8. Description: Synergistic antiproliferative activity against human OVCAR-8 cells assessed as reduction in cell viability by measuring bliss sum score incubated for 72 hrs in presence of docetaxel by CellTiter-Glo cell vaibility assay. The format is functional. In general terms: In ATP-based viability assays light output follows the ATP content of the culture.

For the next data set, the system named is MEF. As to the kind of experiment: Cytotoxicity against Mcl-1 knockout MEF cells assessed as reduction in cell viability incubated for 48 hrs by CellTiter-Glo cell vaibility assay. It counts as toxicity, cell-based. Conditions: mouse.
Data set [9] concerns MCF7. Description: Synergistic antiproliferative activity against human MCF7 cells expressing luciferase assessed as reduction in cell viability by measuring bliss sum score incubated for 72 hrs in presence of docetaxel by CellTiter-Glo cell vaibility assay. The format is functional.
The test system of a further data set is OVCAR-4. Description: Antagonistic antiproliferative activity against human OVCAR-4 cells assessed as reduction in cell viability by measuring bliss sum score incubated for 72 hrs in presence of docetaxel by CellTiter-Glo cell vaibility assay. It counts as functional.
Data set [10] is described as follows: Synergistic antiproliferative activity against human HCC1500 cells assessed as reduction in cell viability by measuring bliss sum score incubated for 72 hrs in presence of docetaxel by CellTiter-Glo cell vaibility assay. It counts as functional.
For the next data set, the system named is HCC2218. Description: Antagonistic antiproliferative activity against human HCC2218 cells assessed as reduction in cell viability by measuring bliss sum score incubated for 72 hrs in presence of docetaxel by CellTiter-Glo cell vaibility assay. The format is functional.
Data set [11] concerns EBC-1. As to the kind of experiment: Antagonistic antiproliferative activity against human EBC-1 cells assessed as reduction in cell viability by measuring bliss sum score incubated for 72 hrs in presence of docetaxel by CellTiter-Glo cell vaibility assay. The format is functional.
The next data set relates to HCC1143. Description: Synergistic antiproliferative activity against human HCC1143 cells assessed as reduction in cell viability by measuring bliss sum score incubated for 72 hrs in presence of docetaxel by CellTiter-Glo cell vaibility assay. It counts as functional.
The test system of data set [12] is ZR-75-1. Description: Synergistic antiproliferative activity against human ZR-75-1 cells assessed as reduction in cell viability by measuring bliss sum score incubated for 72 hrs in presence of docetaxel by CellTiter-Glo cell vaibility assay. The format is functional.
Another data set relates to MDA-MB-453. As to the kind of experiment: Induction of apoptosis in human MDA-MB-453 cells assessed as accumulation of cells with sub-G0-G1 DNA content at 1 uM incubated for 48 hrs in presence of docetaxel by flow cytometric analysis. It counts as functional, cell-based.
In the next data set the test system is MDA-MB-175-VII. Description: Induction of apoptosis in human MDA-MB-175-VII cells assessed as accumulation of cells with sub-G0-G1 DNA content at 1 uM incubated for 48 hrs in presence of docetaxel by flow cytometric analysis. The format is functional, cell-based.
A further data set deals with HCC1428. Description: Induction of apoptosis in human HCC1428 cells assessed as accumulation of cells with sub-G0-G1 DNA content at 1 uM incubated for 48 hrs in presence of docetaxel by flow cytometric analysis. The format is functional, cell-based.
The next data set concerns HCC38. As to the kind of experiment: Induction of apoptosis in human HCC38 cells assessed as accumulation of cells with sub-G0-G1 DNA content at 1 uM incubated for 48 hrs in presence of docetaxel by flow cytometric analysis. The format is functional, cell-based.
Data set [13] concerns ZR-75-1. Description: Induction of apoptosis in human ZR-75-1 cells assessed as accumulation of cells with sub-G0-G1 DNA content at 1 uM incubated for 48 hrs in presence of docetaxel by flow cytometric analysis. The format is functional, cell-based.
For data set [14], the system named is MCF7. Description: Induction of apoptosis in human MCF7 cells expressing luciferase assessed as accumulation of cells with sub-G0-G1 DNA content at 1 uM incubated for 48 hrs in presence of docetaxel by flow cytometric analysis. It counts as functional, cell-based.

SMILES strings stand for the structures. Calls of active or inactive are those of the source. The rule behind the calls is not given here. Bounds are passed on as bounds.

For the compound `Cc1c(-c2ccc(N3CCc4cccc(C(=O)Nc5nc6ccccc6s5)c4C3)nc2C(=O)O)cnn1CC12CC3CC(CC(C3)C1)C2`, the Activity in [1] is less than 9%; in the data set with NCI-H358, 233%; with OVCAR-5 [2] it was 85%; in [4], “Toxic”; in data set [5], “Toxic”; in the data set on NCI-H747, 167%. Also, the Activity in the data set on MDA-MB-231 [8] turned out to be 141%. The inhibition of tumour growth (TGI) (usually how far tumour growth fell short of that in controls) in the data set on A549 is listed as 67%; in the data set with OVCAR-5 [6], 34%; in the data set on EBC-1 [7], 88%. Further, the figures for the inhibition in vivo at 25 mg/kg in the data set on NCI-H1650 and in the data set with MDA-MB-231 [3] were 98% and 55%, respectively. Further, the outcome in the data set with MOLT-4 was Active.
With `CN(C)CC#Cc1ccc(OCCCc2sc(N3CCc4cccc(C(=O)Nc5nc6ccccc6s5)c4C3)nc2C(=O)O)c(F)c1` [A-1155463], the Activity_index with OVCAR-8 is recorded as 159; in the data set with MCF7 [9], 63; in the data set with OVCAR-4, -129; in [10] it was 146; in the data set with HCC2218, -250; in the data set on EBC-1 [11] it was -103. Besides, the values for the Activity_index with HCC1143 and in the data set on ZR-75-1 [12] were 195 and 103, respectively. The Activity entry in the data set with MEF is listed as “Toxic”.
On to `CC1(C)CCC(c2ccc(Cl)cc2)=C(CN2CCN(c3ccc(C(=O)NS(=O)(=O)c4ccc(N[C@H](CCN5CCOCC5)CSc5ccccc5)c(S(=O)(=O)C(F)(F)F)c4)cc3)CC2)C1` [NAVITOCLAX], for which the outcome in the data set with MDA-MB-453, in the data set with MDA-MB-175-VII, in the data set on HCC1428, in the data set on HCC38, in the data set on ZR-75-1 [13] and with MCF7 [14] was Active.
